Results collected from several papers.
Each line is one published result; the experiments were not run side by side.
Cell line: Vero
Read-out: cell growth or viability

SMILES	method	time	IC50
N=C1C(Cl)=C(N)C(=O)c2[nH]cc(C(O)CO)c21 (stereo not drawn)	MTT	72 h	14 µM
O=[N+]([O-])c1ccc(-c2csc(Nc3ccc4c(O)ncnc4c3)n2)cc1	MTT		> 50 µM
O=[N+]([O-])c1ccc(-c2nc3ccccn3c2NC2CCCCC2)cc1	MTT	48 h	85 µM
COc1cccc(CCNCc2c(N)nc(N)nc2C2CCCCC2)c1	SRB		23 µM
CN(C)c1ccc(-c2nc3ccccn3c2N)cc1	MTT	48 h	70 µM
Cc1ccc(C)n1-c1ccc(-c2nnc(S)s2)cc1	MTT	72 h	221 µM
Nc1nc(N)c(CNCCc2ccc(Cl)c(Cl)c2)c(C2CCCCC2)n1	SRB		21 µM
N#Cc1nn(-c2ccc(N=Nc3ccccc3)cc2)c(=S)n(-c2ccccc2)c1=O			42.3 µM
CC(C)(C)Nc1c(-c2ccccc2N)nc2cnccn12	MTT	48 h	85 µM
NC1=C(Cl)C(=O)c2c(C(O)CO)c[nH]c2C1=O (stereo not drawn)	MTT	72 h	> 19.5 µM
Cc1[nH]c(=O)c(CNC(=O)c2ccc(C(F)(F)F)o2)c2c1CCCC2	MTT	72 h	> 50 µg/mL
CC(C)(C)Nc1c(-c2ccc(N)cc2)nc2cnccn12	MTT	48 h	76 µM
Cc1ccc(C)n1-c1ccc(-c2nnc(-c3c(Cl)cccc3Cl)[nH]2)cc1	MTT	72 h	229 µM
Nc1ccccc1-c1nc2cnccn2c1N	MTT	48 h	78 µM
C#Cc1cccc(Nc2ncnc3cc(OCCOC)c(OCCOC)cc23)c1	MTT		> 30 µM
COc1cccc2c1C(=O)c1c(O)c3c(c(O)c1C2=O)C[C@@](O)(C(=O)CO)C[C@@H]3O[C@H]1C[C@H](N)[C@H](O)[C@H](C)O1	SRB		0.68 µM
Nc1nc(N)c(CNCCc2ccc(Cl)cc2)c(C2CCCCC2)n1	SRB		23 µM

SMILES	method	time	IC50
Oc1ncnc2cc(Nc3nc(-c4ccc(Br)cc4)cs3)ccc12	MTT		> 50 µM
Cc1ccc(C)n1-c1ccc(C(=O)NNC=O)cc1	MTT	72 h	211 µM
Nc1nc(N)c(CNCCc2ccccc2Cl)c(C2CCCCC2)n1	SRB		21 µM
Oc1ncnc2cc(Nc3nc(-c4ccc(F)cc4)cs3)ccc12	MTT		> 50 µM
Nc1c(-c2ccc([N+](=O)[O-])cc2)nc2cnccn12	MTT	48 h	80 µM
Nc1nc(N)c(CNCCc2ccccc2F)c(C2CCCCC2)n1	SRB		22 µM
Nc1c(-c2ccc([N+](=O)[O-])cc2)nc2ccccn12	MTT	48 h	74 µM
Cc1ccc(C)n1-c1ccc(-c2nnco2)cc1	MTT	72 h	216 µM
COc1ccccc1CCNCc1c(N)nc(N)nc1C1CCCCC1	SRB		21 µM
CN(C)c1ccc(-c2nc3cnccn3c2NC(C)(C)C)cc1	MTT	48 h	> 100 µM
N#Cc1nn(-c2ccc(N=Nc3ccccc3)cc2)c(=N)n(S(=O)(=O)c2ccc(N)cc2)c1=O			55.2 µM
O=[N+]([O-])c1ccc(/C(O)=C/C(=S)S)cc1	MTT	48 h	255 µg/mL
CCc1nc(N)nc(N)c1-c1ccc(Cl)cc1	SRB		27 µM
Cc1[nH]c(=O)c(CNC(=O)c2ccc(F)nc2)c2c1CCCC2	MTT	72 h	> 50 µg/mL
Oc1ncnc2cc(Nc3nc(-c4ccccc4)cs3)ccc12	MTT		> 50 µM
Nc1nc(N)c(CNCCc2ccc(Cl)cc2Cl)c(C2CCCCC2)n1	SRB		16 µM
